From PubChem BioAssay
Sampled rows, rich in hits. Any-hit rate of the full collection: about 2.3%.
TRPC6 act = mouse TRPC6 channel activation; AID 2550; Q61143; B-score at 10 µM; HEK293-TRPC6 membrane potential dye fluorescence; hits give high values; hit rate 0.13% among 310,000;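 active = B-score of the integrated fluorescence ratio above library mean plus 3 SD, and starting fluorescence ratio within library mean plus 5 SD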;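 note: higher score means more depolarization so channel activation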
TRPC6 inh = inhibitors of mouse TRPC6 channel; HEK293-TRPC6, membrane potential dye, ACh-evoked depolarization; hits give low values; AID 2553; hit rate 1.1% among 310,000; B-score at 10 µM; Q61143;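 active = B-score under library mean minus 3 SD, initial fluorescence not abnormally high, positive integrated signal ratio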;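 note: B-score derived from integrated fluorescence ratio over the kinetic read; more negative B-score means stronger inhibition of depolarization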
TRPC4 inh = blocks the mouse TRPC4 cation channel; HEK293 TRPC4beta/mu-opioid, DAMGO-evoked Fluo4 calcium flux; hits give low values; hit rate 0.39% among 300,000; B-score at 10 µM; Q9QUQ5; AID 2247;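 active = B-score over 3 SD under the library average, no early fluorescence shift, positive overall ratio signal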
Target sequence (Q9QUQ5 whole entry, looked up): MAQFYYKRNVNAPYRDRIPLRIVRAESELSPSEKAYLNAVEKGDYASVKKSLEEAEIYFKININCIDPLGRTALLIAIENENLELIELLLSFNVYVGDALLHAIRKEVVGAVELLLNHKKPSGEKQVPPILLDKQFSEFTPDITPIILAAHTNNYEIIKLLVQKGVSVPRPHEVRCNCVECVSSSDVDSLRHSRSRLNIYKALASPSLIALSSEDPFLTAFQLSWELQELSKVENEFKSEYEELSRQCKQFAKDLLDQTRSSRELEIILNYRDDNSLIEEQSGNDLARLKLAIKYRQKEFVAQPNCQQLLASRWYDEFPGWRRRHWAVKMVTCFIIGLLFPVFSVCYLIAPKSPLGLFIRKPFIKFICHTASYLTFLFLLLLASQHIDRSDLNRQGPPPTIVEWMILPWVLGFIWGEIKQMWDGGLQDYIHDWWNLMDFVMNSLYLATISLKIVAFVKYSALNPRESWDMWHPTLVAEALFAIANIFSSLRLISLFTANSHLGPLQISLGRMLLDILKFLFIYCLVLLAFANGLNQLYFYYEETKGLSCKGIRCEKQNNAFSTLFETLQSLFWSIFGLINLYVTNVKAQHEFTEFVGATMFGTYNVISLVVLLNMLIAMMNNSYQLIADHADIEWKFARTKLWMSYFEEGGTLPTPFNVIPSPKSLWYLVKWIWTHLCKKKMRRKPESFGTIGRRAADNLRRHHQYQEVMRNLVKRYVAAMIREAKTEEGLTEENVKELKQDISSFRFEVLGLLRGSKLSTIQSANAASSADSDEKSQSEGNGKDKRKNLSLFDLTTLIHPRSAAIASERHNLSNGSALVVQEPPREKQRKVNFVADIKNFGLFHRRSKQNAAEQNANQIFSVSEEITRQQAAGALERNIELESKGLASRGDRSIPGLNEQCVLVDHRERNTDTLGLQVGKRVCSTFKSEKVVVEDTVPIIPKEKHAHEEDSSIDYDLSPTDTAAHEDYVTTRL
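Material: HEK293 cells with stable TRPC4beta plus mu-opioid receptor expression; probe or stimulus: DAMGO in two steps, submaximal then maximal; technique: Fluo4 calcium fluorescence by kinetic imaging, 5 s 1 Hz baseline; measure: integrated fluorescence ratio relative to baseline, converted to per-well B score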
TRPC4 act = opens the mouse TRPC4 cation channel | HEK293 TRPC4beta/mu-opioid, Fluo4 calcium fluorescence; hits give high values | Q9QUQ5 | hit rate 0.49% among 310,000 | B-score at 10 µM;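 active = B-score above 5 SD of library B-scores, and initial fluorescence ratio not above library mean plus 5 SD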;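 note: positive B-score marks a calcium rise read as TRPC4 activation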
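Incubation: 45 min room-temperature Fluo4 loading, 110 s read / System: HEK293 cells stably co-expressing mouse TRPC4beta and mu-opioid receptor / Signal: Fluo4 fluorescence, kinetic / Control set: buffer (low) and maximal DAMGO (high) / Measure: integrated baseline-normalised fluorescence ratio, converted to per-well B score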
TRPC4 PAM = allosterically enhances the mouse TRPC4 cation channel | AID 2227 | hit rate 0.42% among 310,000 | Q9QUQ5 | B-score at 10 µM | HEK293 TRPC4beta/mu-opioid, DAMGO EC20, Fluo-4 Ca2+ flux; hits give high values;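 active = B-score of calcium response area above 5 SD of library B-scores, with initial fluorescence ratio within 5 SD of library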;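 note: B-score of integrated fluorescence ratio over time as area under calcium response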
* marks the source's active call; other numbers are inactive results; i = inactive; . = no result given.

SMILES	TRPC6 act	TRPC6 inh	TRPC4 inh	TRPC4 act	TRPC4 PAM
CCc1cccc(OCCCCNCCCOC)c1	i	i	i	i	i
COc1ccc(C)c2sc(=NC(=O)c3cccc(N4C(=O)CCC4=O)c3)n(C)c12	i	i	i	i	i
O=C1COc2ccc(S(=O)(=O)N3CCCC3)cc2N1	i	i	i	i	i
Oc1ccc(C(c2nnnn2CCc2ccccc2)N2CCN(c3nc4ccccc4s3)CC2)cc1 (stereo unspecified)	i	i	i	77*	i
COc1ccc(CC(=O)Nc2ccc(S(=O)(=O)N(C)C)cc2)cc1OC	i	i	i	i	i
Cc1cccc(Cl)c1OCCCCn1ccnc1	i	i	.	77*	i
CCN(c1ccccc1)S(=O)(=O)c1cc([N+](=O)[O-])ccc1N	i	-5.58*	i	i	i
CC(C)(C)c1ccccc1OCC(=O)NCCCn1ccnc1	i	i	i	55*	i
COc1ccc(C(CNC(=O)c2cccc(S(=O)(=O)NCc3ccccc3)c2)N(C)C)cc1 (stereo unspecified)	i	i	i	159*	i
O=C(CCNC(=O)Cn1ccc2ccccc2c1=O)NCCN1CCN(c2cccc(Cl)c2)CC1	i	i	-6*	i	i
Cc1cccc(OCCn2ccnc2)c1	i	i	i	i	i
CC(Oc1ccc(Br)cc1)C(=O)Nc1ccc(S(=O)(=O)N(C)C2CCN(C)CC2)cc1 (stereo unspecified)	i	i	i	63*	i
Cc1cc(OC(=O)c2cccc(Br)c2)c([N+](=O)[O-])c(=O)[nH]1	i	i	i	i	i
COc1ccc(Cl)cc1C(=O)Nc1ccccc1N1CCN(C)CC1	i	i	i	126*	i
COc1ccc2c(c1)sc(N)[n+]2Cc1cc(C)cc2cccnc12	i	i	-5*	i	i
CC(=O)Nc1ccc(S(=O)(=O)Nc2nc3ccc(C)cc3s2)cc1	i	i	-5*	i	i
O=Nc1c(O)n(Cc2ccccc2)c2ccccc12	i	i	i	i	i
CNC[C@H](O)c1cccc(O)c1	i	i	i	52*	i
CCOc1ccc2c(c1)sc(N)[n+]2Cc1cc(C)cc2cccnc12	i	i	-7*	i	i
COCC(=O)N(C)c1nnc(-c2cnccn2)s1	i	i	i	i	i
COc1ccc(/C=N/n2c(SC)nnc2-c2ccccc2)cc1C	i	i	i	i	34*
N#Cc1ccc(C23CC4(C2)[C@H](CN(Cc2ccc(-c5ccccc5)cc2)[C@@H]4c2ccccc2)C3c2ccc(Cl)nc2)cc1 (stereo partly specified)	i	i	i	i	i
CCn1c(=O)c(C(=O)NNC(=O)c2ccccc2F)c(O)c2ccccc21	i	i	i	114*	i
CCCn1c(N)c(C(=O)CSc2n[nH]c(-c3ccc(C)cc3)n2)c(=O)[nH]c1=O	i	i	i	i	123*
O=C(COC(=O)c1nc(Cl)ccc1Cl)c1ccccc1Cl	i	i	i	i	137*
SMILES	TRPC6 act	TRPC6 inh	TRPC4 inh	TRPC4 act	TRPC4 PAM
COc1ccc(CSC(=N)N)cc1[N+](=O)[O-]	i	i	i	53*	i
CC1(C)Cc2c(C#N)c(NCc3ccco3)nc(-c3ccco3)c2CO1	i	i	i	i	i
Clc1cccc(OCCCn2ccnc2)c1	i	i	i	i	i
COc1ccc(CCC(=O)Nc2cc(Cl)ccc2N2CCN(C)CC2)cc1	i	i	i	i	12*
Cc1c(N2C(=O)C3C4C=CC(C5CC45)C3C2=O)c(=O)n(-c2ccccc2)n1C (stereo unspecified)	i	i	i	i	i
O=C(NCc1ccccc1)C1=C[C@H](c2ccccc2)C[C@H](OCc2ccc(CO)cc2)O1	i	i	i	176*	i
O=C(c1ccc(COc2ccccc2Br)cc1)N1CCCCCC1	i	i	i	i	12*
COc1ccc(Nc2ncnc3ccccc23)cc1	i	i	i	i	i
CCc1ccc(NC(=O)C2CCN(S(=O)(=O)c3cnc[nH]3)CC2)cc1	i	i	i	i	i
CN(C)C(CNC(=O)c1ccc(S(=O)(=O)N(C)C)cc1)Cc1ccccc1 (stereo unspecified)	i	i	i	74*	i
COc1cc(-c2noc(CCC(=O)NC3CCCCC3)n2)cc(OC)c1OC	i	i	i	i	i
COc1ccc(O)c(CN2CCCC(N3CCN(c4ccccc4OC)CC3)C2)c1 (stereo unspecified)	i	i	i	43*	i
C/C(=N\Nc1ccc(C(=O)O)cc1)c1ccc2c(c1)Nc1ccccc1S2	i	i	-6*	i	i
c1cncc(COC2CCCN(Cc3nc(-c4cccs4)no3)C2)c1 (stereo unspecified)	i	i	i	i	i
Cc1cc(C)nc(SCC(=O)N/N=C/c2ccc3c(c2)OCO3)n1	i	i	i	i	i
CCOC(=O)C(CCCCCOc1ccc([N+](=O)[O-])cc1)C(=O)OCC	i	i	i	i	23*
O=C(NCc1ccco1)c1sc(=S)n2c1[nH]c(=O)c1ccccc12	i	i	i	114*	i
COC(=O)c1sc(S(=O)(=O)N2CCC(C)CC2)c(C(=O)OC)c1C	i	i	i	i	i
CCCCCCCc1nc2sc3c(c2c(=O)n1N)CC(C)(C)OC3	i	i	i	i	i
O=C(N/N=C/c1ccccn1)c1cccs1	i	i	i	i	i
